Source: ChEMBL document CHEMBL1153414, “Discovering potent inhibitors against the beta-hydroxyacyl-acyl carrier protein dehydratase (FabZ) of Helicobacter pylori: structure-based design, synthesis, bioassay, and crystal structure determination” (J Med Chem, 2009)
Values after ≈ are worked out from the molar mass of the structure shown. Active and inactive are the calls of the source. No cut-off for these calls is given here.

Experiments:
Helicobacter pylori [1] = test: Inhibition of Helicobacter pylori FabZ at 50 uM
Procedure, shortened: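 HpFabZ activity read spectrophotometrically as the A260 decrease during crotonoyl-CoA conversion to β-hydroxybutyryl-CoA. Single inhibitor level of 50 µM, compound in 1% DMSO preincubated with enzyme for 1 h before assay start.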

[2] = Inhibition of Helicobacter pylori FabZ
Procedure, shortened: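 Spectrophotometric HpFabZ assay following the drop in A260 as crotonoyl-CoA converts to β-hydroxybutyryl-CoA. Compounds in 1% DMSO preincubated with enzyme 1 h before starting the reaction. IC50 from logistic fit of dose-response inhibition data. Means of three determinations.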

Helicobacter pylori [3] = test: Antimicrobial activity against Helicobacter pylori SS1 by standard agar dilution method; assay type: functional
Procedure, shortened: (§1)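 Inoculum: H. pylori swabbed into sterile saline to 2.0 McFarland turbidity. Plates incubated at 37 °C under microaerobic gas (85% N₂, 10% CO₂, 5% O₂), read after 3 days. Compound-free agar as control.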

Helicobacter pylori [4] = test: Antimicrobial activity against Helicobacter pylori ATCC 43504 by standard agar dilution method; assay type: functional; procedure, shortened: as §1

Compound | inhibition (Helicobacter pylori [1]) | IC50 [2] [µM] | MIC (Helicobacter pylori [3]) | MIC (Helicobacter pylori [4])
O=C(N/N=C/c1cc(Br)c(O)c(Br)c1O)c1ccccc1 | 38.8% | – | – | –
O=C(N/N=C/c1cc(Br)c(O)c(Br)c1O)c1cccs1 | 72% | – | – | –
O=C(N/N=C/c1cc(Br)c(O)c(Br)c1O)c1ccc(Cl)cc1 | 93.8% | – | > 100 µg/mL | > 100 µg/mL
O=C(N/N=C/c1cc(Br)c(O)c(Br)c1O)c1cc(C(F)(F)F)cc(C(F)(F)F)c1 | – | 2.13 | 100 µg/mL (≈ 182 µM) | 50 µg/mL (≈ 90.9 µM)
O=C(N/N=C/c1ccc(O)cc1O)c1cccnc1 | 25.6% | – | – | –
O=C(N/N=C/c1cc(Br)c(O)c(Br)c1O)c1cc2ccccc2cc1O | – | 0.86 | 100 µg/mL (≈ 208 µM) | 100 µg/mL (≈ 208 µM)
O=C(N/N=C/c1cc(Br)c(O)c(Br)c1O)c1cccc(F)c1 | 23.3% | – | – | –
COc1c(Br)cc(/C=N/NC(=O)c2cccnc2)c(OC)c1Br | 64.4% | – | – | –
O=C(N/N=C/c1cc(Br)c(O)c(Br)c1)c1cccnc1 | 62.1% | – | – | –
O=C(N/N=C/c1cc(Br)c(O)c(Br)c1O)c1cccc(Br)c1 | 96% | – | 100 µg/mL (≈ 203 µM) | 100 µg/mL (≈ 203 µM)
O=C(N/N=C/c1ccc(O)cc1)c1cccnc1 | 15.1% | – | – | –
O=C(N/N=C/c1cc(Br)c(O)c(Br)c1O)c1ccc2ccccc2c1 | 92.6% | – | 50 µg/mL (≈ 108 µM) | 100 µg/mL (≈ 215 µM)
O=C(Cc1ccc(O)cc1)N/N=C/c1cc(Br)c(O)c(Br)c1O | 50% | – | – | –
O=C(N/N=C/c1cc(Br)c(O)c(Br)c1O)c1ccc2cc(O)ccc2c1 | – | 8.77 | 100 µg/mL (≈ 208 µM) | 100 µg/mL (≈ 208 µM)
CC(C)(C)c1ccc(C(=O)N/N=C/c2cc(Br)c(O)c(Br)c2O)cc1 | 74.4% | – | 50 µg/mL (≈ 106 µM) | 100 µg/mL (≈ 213 µM)
O=C(N/N=C/c1cc(Br)c(O)c(Br)c1O)c1ccncc1 | 36.4% | – | – | –
O=C(N/N=C/c1cc(Br)c(O)c(Br)c1O)c1cccnc1 | 71.4% | 39.8 | – | –
O=C(N/N=C/c1cc(Br)c(O)c(Br)c1O)c1ccco1 | 39.4% | – | – | –
O=C(N/N=C/c1cc(Br)c(O)c(Br)c1O)c1ccc(F)cc1 | 85% | 6.43 | – | –
CC(=O)N/N=C/c1cc(Br)c(O)c(Br)c1O | 15.2% | – | – | –

Continued, values first:

inhibition (Helicobacter pylori [1]) | IC50 [2] [µM] | MIC (Helicobacter pylori [3]) | MIC (Helicobacter pylori [4]) | Compound
inactive | – | – | – | COCCN1C(=O)/C(=C\c2ccc(-c3ccc(Cl)c(C(=O)OC)c3)o2)S/C1=N/c1ccccc1Br
19.9% | – | – | – | COCCN1C(=O)/C(=C\c2ccc(-c3ccc(Cl)c(C(=O)OC)c3)o2)S/C1=N/c1cccc(C(F)(F)F)c1
inactive | – | – | – | COCCN1C(=O)/C(=C\c2ccc(-c3ccc(Cl)c(C(=O)OC)c3)o2)S/C1=N/c1ccc(C(F)(F)F)cc1
inactive | – | – | – | COCCN1C(=O)/C(=C\c2ccc(-c3ccc(Cl)c(C(=O)OC)c3)o2)S/C1=N/c1ccc(Br)cc1
32.2% | – | – | – | COCCN1C(=O)/C(=C\c2ccc(-c3ccc(Cl)c(C(=O)O)c3)o2)S/C1=N/c1ccc2ccccc2c1
87% | 1.97 | 100 µg/mL (≈ 208 µM) | 100 µg/mL (≈ 208 µM) | O=C(N/N=C/c1cc(Br)c(O)c(Br)c1O)c1ccc2ccccc2c1O
81.4% | – | – | – | COc1ccc(C(=O)N/N=C/c2cc(Br)c(O)c(Br)c2O)cc1
10% | – | – | – | COCCN1C(=O)/C(=C\c2ccc(-c3ccc(Cl)c(C(=O)OC)c3)o2)S/C1=N/c1ccccc1F
inactive | – | – | – | COCCN1C(=O)/C(=C\c2ccc(-c3ccc(Cl)c(C(=O)OC)c3)o2)S/C1=N/c1ccc(OC)cc1
inactive | – | – | – | COC(=O)c1cc(-c2ccc(/C=C3/S/C(=N/c4ccccc4)N(CCCN(C)C)C3=O)o2)ccc1Cl
inactive | – | – | – | COCCN1C(=O)/C(=C\c2ccc(-c3ccc(Cl)c(C(=O)OC)c3)o2)S/C1=N/c1cccc(F)c1
inactive | – | – | – | COC(=O)c1cc(-c2ccc(/C=C3/S/C(=N/c4ccccc4)N(CCN4CCCC4)C3=O)o2)ccc1Cl
– | 42.7 | > 100 µg/mL | > 100 µg/mL | O=C(N/N=C/c1cc(Br)c(O)c(Br)c1O)c1ccc(-c2ccc(O)cc2)cc1
– | 12.8 | inactive | inactive | O=C(N/N=C/c1cc(Br)c(O)c(Br)c1O)c1ccc(Oc2ccccc2)cc1
inactive | – | – | – | COCCN1C(=O)/C(=C\c2ccc(-c3ccc(Cl)c(C(=O)OC)c3)o2)S/C1=N/c1ccccc1C(F)(F)F
– | 3.75 | 100 µg/mL (≈ 199 µM) | 50 µg/mL (≈ 99.6 µM) | O=C(N/N=C/c1cc(Br)c(O)c(Br)c1O)c1ccc2c(c1)Cc1ccccc1-2
63.9% | – | – | – | COCCN1C(=O)/C(=C\c2ccc(-c3ccc(Cl)c(C(=O)O)c3)o2)S/C1=N/c1ccccc1
12% | – | – | – | COCCN1C(=O)/C(=C\c2ccc(-c3ccc(Cl)c(C(=O)OC)c3)o2)S/C1=N/c1cccc(Br)c1
inactive | – | – | – | COCCN1C(=O)/C(=C\c2ccc(-c3ccc(Cl)c(C(=O)OC)c3)o2)S/C1=N/c1ccc(F)cc1
inactive | – | – | – | COCCN1C(=O)/C(=C\c2ccc(-c3ccc(Cl)c(C(=O)OC)c3)o2)S/C1=N/c1ccccc1OC
94.2% | – | 100 µg/mL (≈ 203 µM) | 100 µg/mL (≈ 203 µM) | O=C(N/N=C/c1cc(Br)c(O)c(Br)c1O)c1ccc(Br)cc1
– | 3.55 | 50 µg/mL (≈ 92.1 µM) | 100 µg/mL (≈ 184 µM) | O=C(N/N=C/c1cc(Br)c(O)c(Br)c1O)c1ccc2cc(Br)ccc2c1
inactive | – | – | – | COCCN1C(=O)/C(=C\c2ccc(-c3cc(C(=O)OC)ccc3Cl)o2)S/C1=N/c1ccccc1
12.6% | – | – | – | COCCN1C(=O)/C(=C\c2ccc(-c3ccc(Cl)c(C(=O)OC)c3)o2)S/C1=N/c1cccc(OC)c1
inactive | – | – | – | CCN(CC)CCN1C(=O)/C(=C\c2ccc(-c3ccc(Cl)c(C(=O)OC)c3)o2)S/C1=N/c1ccccc1
15.4% | – | – | – | COCCN1C(=O)/C(=C\c2ccc(-c3ccc(Cl)c(C(=O)O)c3)o2)S/C1=N/c1ccc(OC)cc1
inactive | – | – | – | COCCN1C(=O)/C(=C\c2ccc(-c3ccc(Cl)cc3)o2)S/C1=N/c1ccccc1
inactive | – | – | – | COCCN1C(=O)/C(=C\c2ccc(-c3ccc(Cl)c(C(=O)OC)c3)o2)S/C1=N/c1ccccc1
